ChEMBL document CHEMBL3108700, “Designing anti-inflammatory drugs from parasitic worms: a synthetic small molecule analogue of the Acanthocheilonema viteae product ES-62 prevents development of collagen-induced arthritis” (J Med Chem, 2013)
Active and inactive are the calls of the source.

Columns and labels:
[1] = target: T1, Toll-like receptor 4 (Mus musculus) (UniProt Q9QUK6); experiment: Inhibition of TLR4-mediated NFkappaB p65 activation in LPS-stimulated BALB/c mouse BMDM at 5 ug/ml preincubated for 18 hrs followed by LPS challenge measured after 1 hr by TransAM ELISA
T1 sequence (whole entry): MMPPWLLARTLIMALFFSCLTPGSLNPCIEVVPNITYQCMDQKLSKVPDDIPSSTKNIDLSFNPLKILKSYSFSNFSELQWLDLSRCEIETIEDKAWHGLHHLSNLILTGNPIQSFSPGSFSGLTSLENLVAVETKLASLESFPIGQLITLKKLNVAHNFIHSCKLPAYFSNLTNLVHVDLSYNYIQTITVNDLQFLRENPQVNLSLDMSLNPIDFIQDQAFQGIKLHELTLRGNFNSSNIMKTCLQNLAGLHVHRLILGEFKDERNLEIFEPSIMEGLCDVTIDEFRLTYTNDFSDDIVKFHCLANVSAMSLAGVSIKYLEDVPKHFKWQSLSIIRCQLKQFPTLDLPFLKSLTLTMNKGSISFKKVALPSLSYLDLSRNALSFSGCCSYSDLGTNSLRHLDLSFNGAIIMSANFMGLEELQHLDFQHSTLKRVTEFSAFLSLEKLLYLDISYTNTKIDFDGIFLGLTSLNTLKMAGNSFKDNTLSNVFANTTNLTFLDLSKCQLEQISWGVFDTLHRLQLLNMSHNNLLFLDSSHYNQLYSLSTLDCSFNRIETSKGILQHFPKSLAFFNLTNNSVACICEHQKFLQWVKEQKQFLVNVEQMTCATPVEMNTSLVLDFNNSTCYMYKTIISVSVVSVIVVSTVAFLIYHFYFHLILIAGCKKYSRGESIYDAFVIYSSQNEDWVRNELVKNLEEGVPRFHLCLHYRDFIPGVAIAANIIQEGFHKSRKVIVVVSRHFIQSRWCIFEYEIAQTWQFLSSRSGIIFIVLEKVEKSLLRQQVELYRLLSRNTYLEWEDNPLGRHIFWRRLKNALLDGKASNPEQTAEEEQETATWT
Outline: (§1)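 Bone marrow macrophages (4 × 10^6/well) had their medium changed after 24 h, were pretreated with compounds at 5 μg/mL for 18 h, then stimulated for 1 h with 100 ng/mL LPS, 10 ng/mL BLP or 1 μM CpG. Activated NFκB p65 in nuclear extracts was measured by TransAM ELISA in duplicate.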

[2] = target: T2, Toll-like receptor 9 (Mus musculus) (UniProt Q9EQU3); experiment: Inhibition of TLR9 in BALB/c mouse BMDM assessed as downregulation of CpG-stimulated IL-6 level at 5 ug/ml preincubated for 18 hrs followed by CpG challenge measured after 24 hrs by ELISA relative to control
T2 sequence (whole entry): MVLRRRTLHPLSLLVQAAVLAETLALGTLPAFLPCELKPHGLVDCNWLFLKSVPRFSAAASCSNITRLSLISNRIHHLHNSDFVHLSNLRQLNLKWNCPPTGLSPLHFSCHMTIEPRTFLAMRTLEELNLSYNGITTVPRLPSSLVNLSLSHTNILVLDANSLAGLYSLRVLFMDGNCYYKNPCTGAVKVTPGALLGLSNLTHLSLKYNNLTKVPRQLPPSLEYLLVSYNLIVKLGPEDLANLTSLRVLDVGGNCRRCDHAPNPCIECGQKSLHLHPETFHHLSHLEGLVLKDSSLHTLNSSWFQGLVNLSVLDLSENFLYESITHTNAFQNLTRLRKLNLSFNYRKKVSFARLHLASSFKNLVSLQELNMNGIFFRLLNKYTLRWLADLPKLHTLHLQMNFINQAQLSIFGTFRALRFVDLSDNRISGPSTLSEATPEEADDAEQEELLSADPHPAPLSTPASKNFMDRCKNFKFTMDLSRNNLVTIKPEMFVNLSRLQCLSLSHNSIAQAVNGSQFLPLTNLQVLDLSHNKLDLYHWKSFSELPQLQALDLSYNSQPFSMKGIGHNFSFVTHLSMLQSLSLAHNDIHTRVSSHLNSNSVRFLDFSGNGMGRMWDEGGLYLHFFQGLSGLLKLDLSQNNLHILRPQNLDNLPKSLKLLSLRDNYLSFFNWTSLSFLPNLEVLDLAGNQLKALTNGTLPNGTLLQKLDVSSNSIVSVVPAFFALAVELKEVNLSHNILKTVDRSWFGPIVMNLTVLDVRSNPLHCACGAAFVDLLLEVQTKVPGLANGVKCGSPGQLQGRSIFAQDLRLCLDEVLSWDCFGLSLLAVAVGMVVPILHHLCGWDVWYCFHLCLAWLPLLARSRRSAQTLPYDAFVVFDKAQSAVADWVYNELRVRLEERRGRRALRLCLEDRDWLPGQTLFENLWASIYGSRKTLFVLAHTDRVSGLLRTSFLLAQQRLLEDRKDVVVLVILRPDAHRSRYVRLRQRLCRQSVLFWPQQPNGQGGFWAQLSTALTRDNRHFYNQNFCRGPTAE
Outline: (§2)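 BALB/c male bone marrow macrophages were differentiated 7 days with L929 supernatant (≥99% CD11b+/F4/80+). Cells were plated at 2 × 10^5/well in triplicate, rested overnight, and given compounds at 5 μg/mL for 18 h. They were then stimulated with 100 ng/mL S. minnesota LPS, 10 ng/mL Pam3CSK4 (BLP) or 0.01 μM CpG for 24 h. Supernatant IL-12p40 and IL-6 were measured by ELISA (sensitivity 16 pg/mL).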

[3] = target: T2, Toll-like receptor 9 (Mus musculus); experiment: Inhibition of TLR9 in BALB/c mouse BMDM assessed as downregulation of CpG-stimulated IL-12p40 level at 5 ug/ml preincubated for 18 hrs followed by CpG challenge measured after 24 hrs by ELISA relative to control; outline: as §2
TLR2/TLR6 (Mus musculus) [4] = target: T3, TLR2/TLR6 (Mus musculus) (UniProt Q9QUN7+Q9EPW9); experiment: Inhibition of TLR2/6-mediated NFkappaB p65 activation in BLP-stimulated BALB/c mouse BMDM at 5 ug/ml preincubated for 18 hrs followed by BLP challenge measured after 1 hr by TransAM ELISA; format: protein-complex assay; outline: as §1
TLR2/TLR6 (Mus musculus) [5] = target: T3, TLR2/TLR6 (Mus musculus); experiment: Inhibition of TLR2/6 in BALB/c mouse BMDM assessed as downregulation of BLP-stimulated IL-6 level at 5 ug/ml preincubated for 18 hrs followed by BLP challenge measured after 24 hrs by ELISA relative to control; format: protein-complex assay; outline: as §2
TLR2/TLR6 (Mus musculus) [6] = target: T3, TLR2/TLR6 (Mus musculus); experiment: Inhibition of TLR2/6 in BALB/c mouse BMDM assessed as downregulation of BLP-stimulated IL-12p40 level at 5 ug/ml preincubated for 18 hrs followed by BLP challenge measured after 24 hrs by ELISA relative to control; format: protein-complex assay; outline: as §2
[7] = target: T2, Toll-like receptor 9 (Mus musculus); experiment: Inhibition of TLR9-mediated NFkappaB p65 activation in CpG-stimulated BALB/c mouse BMDM at 5 ug/ml preincubated for 18 hrs followed by CpG challenge measured after 1 hr by TransAM ELISA; outline: as §1
[8] = target: T1, Toll-like receptor 4 (Mus musculus); experiment: Inhibition of TLR4 in BALB/c mouse BMDM assessed as downregulation of LPS-stimulated IL-6 level at 5 ug/ml preincubated for 18 hrs followed by LPS challenge measured after 24 hrs by ELISA relative to control; outline: as §2
[9] = target: T1, Toll-like receptor 4 (Mus musculus); experiment: Inhibition of TLR4 in BALB/c mouse BMDM assessed as downregulation of LPS-stimulated IL-12p40 level at 5 ug/ml preincubated for 18 hrs followed by LPS challenge measured after 24 hrs by ELISA relative to control; outline: as §2

Compound | inhibition [1] | inhibition [2] | inhibition [3] | inhibition (TLR2/TLR6 (Mus musculus) [4]) | inhibition (TLR2/TLR6 (Mus musculus) [5]) | inhibition (TLR2/TLR6 (Mus musculus) [6]) | inhibition [7] | inhibition [8] | inhibition [9]
CN(C)CCS(=O)(=O)NCc1ccc([N+](=O)[O-])cc1 | inactive | Active | Active | inactive | Active | Active | inactive | Active | inactive
C[N+]1(CCCS(=O)(=O)Cc2ccc(Br)cc2)CCOCC1 |  | inactive | inactive |  | inactive | inactive |  | inactive | inactive
O=S(=O)(CCN1CCOCC1)c1ccccc1 |  | inactive | inactive |  | inactive | Active |  | inactive | inactive
O=S(=O)(CCN1CCOCC1)Nc1ccccc1 |  | inactive | inactive |  | inactive | inactive |  | inactive | inactive
COc1cccc(C(=O)NCCN2CCOCC2)c1 |  | Active | inactive |  | inactive | Active |  | inactive | Active
Cc1ccc(CS(=O)(=O)CCC[N+]2(C)CCCC2)cc1 |  | inactive | inactive |  | inactive | inactive |  | inactive | inactive
Cc1ccc(CS(=O)(=O)CC[N+](C)(C)C)cc1 |  | Active | Active |  | inactive | Active |  | inactive | Active
Cc1ccc(CS(=O)(=O)CCN(C)C)cc1 |  | inactive | inactive |  | inactive | inactive |  | Active | Active
Cc1ccc(CS(=O)(=O)CCCN2CCOCC2)cc1 |  | inactive | inactive |  | inactive | inactive |  | inactive | inactive
CN(C)CCS(=O)(=O)Cc1ccc(F)cc1 |  | inactive | inactive |  | Active | Active |  | inactive | inactive
CN(C)CCN(C)CCS(=O)(=O)NCc1ccc(Br)cc1 |  | inactive | Active |  | Active | inactive |  | inactive | Active
CN(C)CCN(C)CCS(=O)(=O)Nc1ccccc1 |  | inactive | inactive |  | inactive | inactive |  | inactive | Active
O=S(=O)(CCN1CCCC1)Cc1ccc(F)cc1 |  | inactive | inactive |  | inactive | Active |  | inactive | inactive
